Assay results: ChEMBL document CHEMBL2424580, “Radiosynthesis of N-(4-chloro-3-[(11)C]methoxyphenyl)-2-picolinamide ([(11)C]ML128) as a PET radiotracer for metabotropic glutamate receptor subtype 4 (mGlu4)” (Bioorg Med Chem, 2013); call rule not given here

Assays:
[1] = target: Metabotropic glutamate receptor 5 (Homo sapiens) (UniProt P41594); assay: Antagonist activity at mGlu5a receptor (unknown origin) expressed in CHO cells assessed as inhibition of glutamate-induced inositol phosphate accumulation at 10 uM after 45 mins by liquid scintillation counting analysis relative to control; format: functional, cell-based
Sequence of Metabotropic glutamate receptor 5 (Homo sapiens) (P41594 21-1212 limits assumed): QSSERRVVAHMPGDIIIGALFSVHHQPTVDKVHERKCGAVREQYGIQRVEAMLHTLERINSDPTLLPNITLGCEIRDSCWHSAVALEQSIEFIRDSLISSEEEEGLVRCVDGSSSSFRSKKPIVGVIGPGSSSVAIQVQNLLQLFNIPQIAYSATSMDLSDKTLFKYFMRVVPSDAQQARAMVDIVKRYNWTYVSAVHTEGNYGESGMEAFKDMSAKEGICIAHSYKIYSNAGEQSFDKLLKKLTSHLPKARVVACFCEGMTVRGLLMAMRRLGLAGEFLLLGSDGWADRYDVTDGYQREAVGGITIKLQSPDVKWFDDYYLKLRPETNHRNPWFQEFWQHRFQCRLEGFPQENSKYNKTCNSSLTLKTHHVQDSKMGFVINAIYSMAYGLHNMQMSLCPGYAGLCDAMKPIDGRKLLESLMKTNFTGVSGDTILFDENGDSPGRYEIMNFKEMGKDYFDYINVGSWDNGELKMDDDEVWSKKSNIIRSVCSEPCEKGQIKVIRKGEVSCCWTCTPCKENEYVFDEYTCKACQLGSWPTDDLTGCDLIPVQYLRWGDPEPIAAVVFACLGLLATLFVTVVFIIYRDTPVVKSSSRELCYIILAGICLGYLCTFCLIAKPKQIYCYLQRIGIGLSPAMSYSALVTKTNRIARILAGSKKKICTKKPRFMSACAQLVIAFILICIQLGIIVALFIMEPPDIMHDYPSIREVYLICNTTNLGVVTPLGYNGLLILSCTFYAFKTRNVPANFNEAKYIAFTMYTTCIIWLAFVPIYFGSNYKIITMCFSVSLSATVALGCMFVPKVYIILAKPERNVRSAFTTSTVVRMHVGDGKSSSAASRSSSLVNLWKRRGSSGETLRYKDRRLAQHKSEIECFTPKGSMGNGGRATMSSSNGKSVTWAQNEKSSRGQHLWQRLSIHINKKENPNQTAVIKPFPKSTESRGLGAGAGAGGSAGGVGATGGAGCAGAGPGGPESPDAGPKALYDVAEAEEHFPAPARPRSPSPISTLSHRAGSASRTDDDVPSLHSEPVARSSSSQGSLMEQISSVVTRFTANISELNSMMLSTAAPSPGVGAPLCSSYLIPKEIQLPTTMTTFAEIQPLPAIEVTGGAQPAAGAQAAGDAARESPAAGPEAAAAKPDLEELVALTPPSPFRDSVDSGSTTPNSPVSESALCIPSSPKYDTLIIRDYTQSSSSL

[2] = target: Metabotropic glutamate receptor 8 (Homo sapiens) (UniProt O00222); assay: Antagonist activity at mGlu8 receptor (unknown origin) expressed in CHO cells assessed as inhibition of glutamate-induced inositol phosphate accumulation at 10 uM after 45 mins by liquid scintillation counting analysis relative to control; format: functional, cell-based
Sequence of Metabotropic glutamate receptor 8 (Homo sapiens) (O00222 whole entry): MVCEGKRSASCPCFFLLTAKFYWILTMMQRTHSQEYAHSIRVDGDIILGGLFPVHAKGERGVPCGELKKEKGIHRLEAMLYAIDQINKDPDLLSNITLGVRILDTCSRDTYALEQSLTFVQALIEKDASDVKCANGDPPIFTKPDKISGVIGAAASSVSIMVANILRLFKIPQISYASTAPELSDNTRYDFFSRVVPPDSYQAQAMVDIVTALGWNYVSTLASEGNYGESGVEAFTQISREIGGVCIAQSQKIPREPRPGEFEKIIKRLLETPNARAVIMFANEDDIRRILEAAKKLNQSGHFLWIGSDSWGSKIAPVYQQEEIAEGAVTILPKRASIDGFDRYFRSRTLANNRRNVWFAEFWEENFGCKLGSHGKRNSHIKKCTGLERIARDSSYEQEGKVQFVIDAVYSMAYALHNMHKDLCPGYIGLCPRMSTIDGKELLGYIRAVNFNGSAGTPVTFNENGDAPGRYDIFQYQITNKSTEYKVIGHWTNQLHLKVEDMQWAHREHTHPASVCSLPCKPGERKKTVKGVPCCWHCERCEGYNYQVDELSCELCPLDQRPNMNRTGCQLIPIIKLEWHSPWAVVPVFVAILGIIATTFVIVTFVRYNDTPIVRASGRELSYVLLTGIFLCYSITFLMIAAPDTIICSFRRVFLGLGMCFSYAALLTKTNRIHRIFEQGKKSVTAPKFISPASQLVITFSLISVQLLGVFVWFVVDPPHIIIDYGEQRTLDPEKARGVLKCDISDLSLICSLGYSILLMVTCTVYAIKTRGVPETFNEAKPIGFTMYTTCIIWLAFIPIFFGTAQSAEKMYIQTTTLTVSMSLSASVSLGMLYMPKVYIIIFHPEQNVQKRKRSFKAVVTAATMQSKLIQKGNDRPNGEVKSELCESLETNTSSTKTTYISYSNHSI

[3] = target: Metabotropic glutamate receptor 5 (Homo sapiens) (UniProt P41594); assay: Agonist activity at mGlu5a receptor (unknown origin) expressed in CHO cells assessed as induction of inositol phosphate accumulation at 10 uM after 45 mins by liquid scintillation counting analysis relative to control; format: functional, cell-based
How it was run: (§1)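 Stably transfected CHO cells grown to confluency (3–4 days), then labelled overnight with myo-[3H]inositol in glutamine-free medium. Compound at 10 μM, 45 min at 37°C, in Locke's buffer pH 7.4 with 20 mM LiCl. IPs extracted with 0.1 M HCl, separated by anion exchange, counted by liquid scintillation. Result given as % of maximal agonist activity. Duplicates in two experiments on different passages.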

[4] = target: Metabotropic glutamate receptor 8 (Homo sapiens) (UniProt O00222); assay: Agonist activity at mGlu8 receptor (unknown origin) expressed in CHO cells assessed as induction of inositol phosphate accumulation at 10 uM after 45 mins by liquid scintillation counting analysis relative to control; format: functional, cell-based; how it was run: as §1
[5] = Metabolic stability in Sprague-Dawley rat plasma assessed as intact compound level at 24.1 MBq, iv after 5 mins by gamma counting analysis; format: ADME, organism-based; conditions: read-out: Stability
How it was run: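 Femoral arterial blood was drawn from three rats at 5, 25 and 55 min after i.v. radioligand and centrifuged. Plasma was mixed 1:1 with acetonitrile and centrifuged to remove protein. The supernatant was loaded on a phenyl SPE cartridge and eluted with an acetonitrile–0.1% TFA/water gradient (0–100% acetonitrile) to separate intact tracer.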

Thalamus [6] = assay: Drug uptake in Sprague-Dawley rat thalamus at 24.1 MBq, iv measured within 20 mins by PET analysis; format: ADME, organism-based; conditions: in vivo
How it was run: (§2)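 Male Sprague Dawley rats (300–500 g) under isoflurane/nitrous oxide anesthesia, with radioligand given via tail-vein catheter in 10% ethanol/saline. Dynamic small-animal PET ran for 60 min from injection (frames 18×10″, 14×30″, 20×60″, 10×180″), followed by CT for anatomy and attenuation. Data were corrected for uniformity, scatter and attenuation and reconstructed by MLEM (30 iterations) to give regional time-activity curves.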

Thalamus [7] = assay: Drug uptake in Sprague-Dawley rat thalamus at 24.1 MBq, iv measured for 1 to 3 mins by PET analysis; format: ADME, organism-based; conditions: in vivo; how it was run: as §2
[8] = Drug uptake in Sprague-Dawley rat olfactory bulb at 24.1 MBq, iv measured for 1 to 3 mins by PET analysis; format: ADME, organism-based; conditions: in vivo; how it was run: as §2
Cerebellum [9] = assay: Drug uptake in Sprague-Dawley rat cerebellum at 24.1 MBq, iv measured within 20 mins by PET analysis; format: ADME, organism-based; conditions: in vivo; how it was run: as §2
[10] = Drug uptake in Sprague-Dawley rat olfactory bulb at 24.1 MBq, iv measured within 20 mins by PET analysis; format: ADME, organism-based; conditions: in vivo; how it was run: as §2
Striatum [11] = assay: Drug uptake in Sprague-Dawley rat striatum at 24.1 MBq, iv measured within 20 mins by PET analysis; format: ADME, organism-based; conditions: in vivo; how it was run: as §2
Striatum [12] = assay: Reduction in drug uptake in Sprague-Dawley rat striatum at 24.1 MBq, iv after 2 to 15 mins by PET analysis in presence of mGlu5 blocker MTEP hydrochloride; format: ADME, organism-based; conditions: in vivo
How it was run: (§3)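 MTEP·HCl (5 mg/kg, in sterile water) was injected into the tail vein 2 min before i.v. radioligand. Anesthetized rats were imaged by 60-min dynamic PET with CT attenuation correction and MLEM reconstruction. Uptake at 2–15 min was compared with control scans, and percent change was calculated per brain region.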

Cerebellum [13] = assay: Reduction in drug uptake in Sprague-Dawley rat cerebellum at 24.1 MBq, iv after 2 to 15 mins by PET analysis in presence of mGlu4 blocker N-(3-(Difluoromethoxy)phenyl)-2-picolinamide hydrochloride salt; format: ADME, organism-based; conditions: in vivo
How it was run: as §3, with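 “Rats were pretreated with the mGlu4 blocker (10 mg/kg i.p.,” for “MTEP·HCl (5 mg/kg,”, “10% ethanol/10% Tween-20 in” for “sterile”, “30” for “was injected into the tail vein 2”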

Hippocampus [14] = assay: Drug uptake in Sprague-Dawley rat hippocampus at 24.1 MBq, iv measured within 20 mins by PET analysis; format: ADME, organism-based; conditions: in vivo; how it was run: as §2
[15] = Reduction in drug uptake in Sprague-Dawley rat whole brain at 24.1 MBq, iv after 2 to 15 mins by PET analysis in presence of mGlu4 blocker N-(3-(Difluoromethoxy)phenyl)-2-picolinamide hydrochloride salt; format: ADME, organism-based; conditions: in vivo
How it was run: as §3, with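 “Rats were pretreated with the mGlu4 blocker (10 mg/kg i.p.,” for “MTEP·HCl (5 mg/kg,”, “10% ethanol/10% Tween-20 in” for “sterile”, “30” for “was injected into the tail vein 2”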

Hippocampus [16] = assay: Reduction in drug uptake in Sprague-Dawley rat hippocampus at 24.1 MBq, iv after 2 to 15 mins by PET analysis in presence of mGlu5 blocker MTEP hydrochloride; format: ADME, organism-based; conditions: in vivo; how it was run: as §3
Kidney = assay: Biodistribution in Sprague-Dawley rat kidney at 27.4 to 48.1 MBq after 1 to 40 mins by gamma counting analysis; format: ADME, organism-based; conditions: in vivo
How it was run: (§4)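 Male Sprague Dawley rats (300–500 g) given the radioligand i.v. (27.4–48.1 MBq/animal) in 10% ethanol/saline. Three rats were sacrificed at each of 1, 5, 10, 20 and 40 min. Harvested tissues were weighed and gamma-counted. Counts were corrected for decay and injected activity and expressed as %ID/g tissue.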

Muscle tissue = assay: Biodistribution in Sprague-Dawley rat muscle at 27.4 to 48.1 MBq after 1 to 40 mins by gamma counting analysis; format: ADME, organism-based; conditions: in vivo; how it was run: as §4
Striatum [17] = assay: Drug uptake in Sprague-Dawley rat striatum at 24.1 MBq, iv measured for 1 to 3 mins by PET analysis; format: ADME, organism-based; conditions: in vivo; how it was run: as §2
Hippocampus [18] = assay: Drug uptake in Sprague-Dawley rat hippocampus at 24.1 MBq, iv measured for 1 to 3 mins by PET analysis; format: ADME, organism-based; conditions: in vivo; how it was run: as §2
[19] = Metabolic stability in Sprague-Dawley rat plasma assessed as intact compound level at 24.1 MBq, iv after 50 mins by gamma counting analysis; format: ADME, organism-based; conditions: read-out: Stability
Brain = assay: Biodistribution in Sprague-Dawley rat brain at 27.4 to 48.1 MBq after 1 to 40 mins by gamma counting analysis; format: ADME, organism-based; conditions: in vivo; how it was run: as §4
[20] = Reduction in drug uptake in Sprague-Dawley rat whole brain at 24.1 MBq, iv after 2 to 15 mins by PET analysis in presence of mGlu5 blocker MTEP hydrochloride; format: ADME, organism-based; conditions: in vivo; how it was run: as §3
Cerebellum [21] = assay: Drug uptake in Sprague-Dawley rat cerebellum at 24.1 MBq, iv measured for 1 to 3 mins by PET analysis; format: ADME, organism-based; conditions: in vivo; how it was run: as §2
Heart = assay: Biodistribution in Sprague-Dawley rat heart at 27.4 to 48.1 MBq after 1 to 40 mins by gamma counting analysis; format: ADME, organism-based; conditions: in vivo; how it was run: as §4
Lung = assay: Biodistribution in Sprague-Dawley rat lung at 27.4 to 48.1 MBq after 1 to 40 mins by gamma counting analysis; format: ADME, organism-based; conditions: in vivo; how it was run: as §4
Hippocampus [22] = assay: Reduction in drug uptake in Sprague-Dawley rat hippocampus at 24.1 MBq, iv after 2 to 15 mins by PET analysis in presence of mGlu4 blocker N-(3-(Difluoromethoxy)phenyl)-2-picolinamide hydrochloride salt; format: ADME, organism-based; conditions: in vivo
How it was run: as §3, with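 “Rats were pretreated with the mGlu4 blocker (10 mg/kg i.p.,” for “MTEP·HCl (5 mg/kg,”, “10% ethanol/10% Tween-20 in” for “sterile”, “30” for “was injected into the tail vein 2”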

Striatum [23] = assay: Reduction in drug uptake in Sprague-Dawley rat striatum at 24.1 MBq, iv after 2 to 15 mins by PET analysis in presence of mGlu4 blocker N-(3-(Difluoromethoxy)phenyl)-2-picolinamide hydrochloride salt; format: ADME, organism-based; conditions: in vivo
How it was run: as §3, with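 “Rats were pretreated with the mGlu4 blocker (10 mg/kg i.p.,” for “MTEP·HCl (5 mg/kg,”, “10% ethanol/10% Tween-20 in” for “sterile”, “30” for “was injected into the tail vein 2”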

Liver = assay: Biodistribution in Sprague-Dawley rat liver at 27.4 to 48.1 MBq after 1 to 40 mins by gamma counting analysis; format: ADME, organism-based; conditions: in vivo; how it was run: as §4
Blood = assay: Biodistribution in Sprague-Dawley rat blood at 27.4 to 48.1 MBq after 1 to 40 mins by gamma counting analysis; format: ADME, organism-based; conditions: in vivo; how it was run: as §4
[24] = Octanol-PBS buffer partition coefficient, log D of the compound at pH 7.4 by gamma counting analysis; format: physicochemical
How it was run: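 Radiotracer was partitioned between PBS and octanol by vortexing 2 min, then centrifuging at >8000 rpm for 2 min. Octanol was serially re-extracted into fresh PBS across six tube sets. Phases were gamma-counted with decay correction. logD = log(octanol activity × 10 / PBS activity).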

Question: With COc1cc(NC(=O)c2ccccn2)ccc1Cl as the compound, how does the inhibition [1] read?
Answer: The inhibition was 51%.

Question: And the inhibition [2]?
Answer: Its inhibition is -5%.

Question: And the Activity [3]?
Answer: Its Activity is -15%.

Question: And the Activity [4]?
Answer: Its Activity is 13%.

Question: With [11CH3]Oc1cc(NC(=O)c2ccccn2)ccc1Cl as the compound, how does the remaining at 5 min [5] read?
Answer: The remaining at 5 min was 30%.

Question: What about the Drug uptake (Thalamus [6]) of the same compound?
Answer: Its Drug uptake is “Not Active”.

Question: And the Drug uptake (Thalamus [7])?
Answer: The Drug uptake was “Active”.

Question: And the Drug uptake [8]?
Answer: Its Drug uptake is “Active”.

Question: What about the Drug uptake (Cerebellum [9]) of the same compound?
Answer: The Drug uptake was “Not Active”.

Question: And the Drug uptake [10]?
Answer: The Drug uptake was “Not Active”.

Question: And the Drug uptake (Striatum [11])?
Answer: The Drug uptake was “Not Active”.

Question: And the Drug uptake (Striatum [12])?
Answer: The Drug uptake was “Active”.

Question: What about the Drug uptake (Cerebellum [13]) of the same compound?
Answer: The Drug uptake was “Active”.

Question: What about the Drug uptake (Hippocampus [14]) of the same compound?
Answer: The Drug uptake was “Not Active”.

Question: What about the Drug uptake [15] of the same compound?
Answer: The Drug uptake was “Active”.

Question: And the Drug uptake (Hippocampus [16])?
Answer: The Drug uptake was “Active”.

Question: And the Drug uptake (Kidney)?
Answer: Its Drug uptake is over 1 % ID/g.

Question: And the Drug uptake (Muscle tissue)?
Answer: Its Drug uptake is under 1 % ID/g.

Question: What about the Drug uptake (Striatum [17]) of the same compound?
Answer: The Drug uptake was “Active”.

Question: And the Drug uptake (Hippocampus [18])?
Answer: Its Drug uptake is “Active”.

Question: And the remaining at 50 min [19]?
Answer: Its remaining at 50 min is 10%.

Question: What about the Drug uptake (Brain) of the same compound?
Answer: The Drug uptake was under 1 % ID/g.

Question: And the Drug uptake [20]?
Answer: Its Drug uptake is “Active”.

Question: And the Drug uptake (Cerebellum [21])?
Answer: Its Drug uptake is “Active”.

Question: What about the Drug uptake (Heart) of the same compound?
Answer: Its Drug uptake is under 1 % ID/g.

Question: And the Drug uptake (Lung)?
Answer: Its Drug uptake is under 1 % ID/g.

Question: And the Drug uptake (Hippocampus [22])?
Answer: Its Drug uptake is “Active”.

Question: What about the Drug uptake (Striatum [23]) of the same compound?
Answer: Its Drug uptake is “Active”.

Question: And the Drug uptake (Liver)?
Answer: The Drug uptake was over 1 % ID/g.

Question: What about the Drug uptake (Blood) of the same compound?
Answer: The Drug uptake was under 1 % ID/g.

Question: And the logD [24]?
Answer: Its logD is 3.09.
